# Hits are enriched below; roughly 1.9% of the tested compounds scored in any of these assays.
# Hck Nef HTS: inhibitors of Nef-activated human Hck kinase, primary screen, biochemical, Z-Lyte FRET, 384-well, Hck-YEEI. AID 463187, 2010. 220,000 compounds, 0.68% hits. Tyrosine-protein kinase HCK (Homo sapiens), P08631. Recombinant Hck-YEEI plus Nef, Z-Lyte FRET kinase assay. inhibition, % at 20 µM;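 active = Hck-Nef kinase inhibition above about 50%, limit read from the data; inactive = inhibition below that limit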;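 also: 0% = DMSO with Hck plus Nef and 100% = Hck alone without Nef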
# Target sequence (P08631 whole entry, looked up): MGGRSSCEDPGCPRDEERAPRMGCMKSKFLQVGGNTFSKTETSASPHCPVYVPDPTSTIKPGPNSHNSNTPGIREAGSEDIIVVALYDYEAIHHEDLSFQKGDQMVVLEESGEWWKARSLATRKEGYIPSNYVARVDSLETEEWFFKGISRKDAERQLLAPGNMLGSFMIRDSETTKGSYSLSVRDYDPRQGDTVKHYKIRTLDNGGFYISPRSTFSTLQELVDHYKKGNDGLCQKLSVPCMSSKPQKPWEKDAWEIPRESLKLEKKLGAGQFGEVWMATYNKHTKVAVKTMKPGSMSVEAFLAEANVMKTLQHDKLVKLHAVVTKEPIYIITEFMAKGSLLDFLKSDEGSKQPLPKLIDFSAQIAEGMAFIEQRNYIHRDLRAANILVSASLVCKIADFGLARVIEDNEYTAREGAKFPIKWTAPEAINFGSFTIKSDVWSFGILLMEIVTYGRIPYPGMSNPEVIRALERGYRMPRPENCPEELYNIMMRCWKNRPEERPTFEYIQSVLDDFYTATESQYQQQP
# Runt-SMMHC FRET: inhibitors of RUNX1 Runt–CBFb-SMMHC binding, primary screen, biochemical, FRET, Cerulean-Runt, Venus-CBFb-SMMHC, uHTS | Cerulean-Runt/Venus-CBFb-SMMHC FRET ratio 530/480, 1 h | AID 1434, 2008 | Runt-related transcription factor 1 (Homo sapiens) + Core-binding factor subunit beta … | 220,000 compounds, 0.74% hits | inhibition, % at 20 µM;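 active = mean inhibition across duplicate retests at 20 µM reaching about 50%, limit read from the data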;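 also: 0% = DMSO wells and 100% = wells with excess untagged CBFb-SMMHC; inhibitors lower the FRET ratio by blocking Runt binding to CBFb-SMMHC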
# Runt-CBFb FRET: inhibitors of RUNX1 Runt–CBFb binding, primary screen, biochemical, FRET, Cerulean-Runt, Venus-CBFb, uHTS; Runt-related transcription factor 1 (Homo sapiens) + Core-binding factor subunit beta …; Cerulean-Runt/Venus-CBFb FRET ratio 530/480, 1 h; inhibition, % at 20 µM; 220,000 compounds, 0.46% hits; AID 1496, 2009;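 active = inhibition over about 50% at 20 µM in the single-dose screen, limit read from the data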;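 also: 0% = DMSO wells and 100% = excess unlabeled CBFb competitor control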
#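 Buffer or medium: Tris pH 7.5 buffer with BSA. Assay system: Cerulean-labeled Runt domain protein. Amount: each fluorescent fusion protein 100 nM. Read-out basis: loss of energy transfer signal. Incubation: 1 h compound exposure, room temperature. Probe or stimulus: Venus-CBFb binding partner, 100 nM. Detection: FRET, excitation 422 nm, emission at 530 and 480 nm.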
# RanGTP-Imp inh: inhibitors of RanGTP-importin-beta interaction, primary screen, biochemical, FRET, CFP-Ran, YFP-importin-beta, homogeneous | cell-free CFP-Ran/YFP-importin-beta FRET ratio | Ran GTPase (GTP-bound) - importin-beta complex | AID 2216, 2009 | 300,000 compounds, 1.1% hits | inhibition, % (test concentration not listed);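 active = more than half of the replicate wells show a fall in the fluorescence ratio signal beyond about 16%, limit read from the data, passing the limit was not always enough; inconclusive = exactly half of the replicate wells pass the set limit; inactive = fewer than half of replicates pass the limit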;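 also: 0% = DMSO wells and 100% = Ran loaded with GDP instead of GTP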
# Hck Nef conf: retest of Hck:Nef kinase inhibitor hits, confirmation, biochemical, Z-Lyte FRET, 384-well, p-Tyr peptide counterscreen; Recombinant Hck-YEEI:Nef, Z-Lyte FRET kinase assay; calls only at 10 µM; AID 463188, 2010; 1,300 compounds, 28% hits; shares compounds with Hck Nef HTS;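 active = average inhibition of at least 50%, with Z-scores no higher than 3 in both the phospho-tyrosine peptide and fluorescence counterscreens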
# The depositor's hits bear a star; i = inactive; ? = inconclusive; · = no result given; + = active, no number.
SMILES,Hck Nef HTS,Runt-SMMHC FRET,Runt-CBFb FRET,RanGTP-Imp inh,Hck Nef conf
CC(C)COc1ccc(C(=S)N2CCCC2)cc1,·,·,·,0,·
COc1ccc2nc(C)cc(SCC(=O)Nc3c(C)cccc3C)c2c1,78*,-6,0,1,i
O=C(N/N=C/c1ccc([N+](=O)[O-])cc1)c1cc(-c2ccc3c(c2)OCO3)n[nH]1,64*,-10,-2,4,i
COc1ccccc1OCCOc1ccc(/C=C2/C(=N)N3OC(C)=CC3=NC2=O)cc1OC,89*,-57,-2,3,+
CC1CCN(C(=O)CSc2nnc(CNC(=O)c3ccc(S(=O)(=O)N(C)C)cc3)o2)CC1,·,·,·,-1,·
O=C(Nc1ccc2oc(=O)ccc2c1)c1ccc(-c2cccc(Cl)c2)o1,65*,-1,-3,4,i
Cc1ccc(N=C2NC(=O)/C(=C/C=C/c3ccco3)S2)cc1,97*,-31,2,2,i
COc1cc(/C=C2\SC(=S)N(C(C(=O)O)c3ccccc3)C2=O)ccc1O (stereo unspecified),10,-162,-52,-18,·
Cc1cc(C)c2c(N)c3ccccc3nc2n1,53*,78*,11,135*,i
Cc1sc2ncnc(SCC(=O)Nc3nc(-c4ccc(F)c(F)c4)cs3)c2c1C,117*,-6,1,4,i
C=CCn1c(C)cc(C(=O)Cn2ncc(Cl)c(Cl)c2=O)c1C,53*,-12,-9,4,i
CSc1nc(SCCO)c2sc3nc(-c4ccco4)c4c(c3c2n1)CC(C)(C)OC4,78*,-46,-12,4,i
CC(C)(C)Nc1nc2ccc([N+](=O)[O-])cc2o1,6,-2,1,0,·
O=C(CSc1nnc(NC(=O)c2ccc(F)cc2F)s1)NC1CC1,·,·,·,5,·
Cn1nccc1C(=O)Nc1sc2c(c1C(N)=O)CCCC2,68*,-1,2,-1,i
O=c1oc2ccccc2cc1-c1nc(-c2cccs2)cs1,1,-129,-24,-85,·
c1ccc(C(c2c[nH]c3ccccc23)c2c[nH]c3ccccc23)nc1,2,3,0,52*,·
CC1CCN(C(=O)Cn2cnc3c2c(=O)n(C)c(=O)n3C)c2ccccc2S1 (stereo unspecified),·,·,·,-1,·
O=C(NC(Cc1ccccc1)C(=O)O)/C(=C/c1ccc(Br)cc1)NC(=O)c1ccc(Br)o1 (stereo unspecified),·,·,·,24*,·
COc1nc(N)c(S(=O)(=O)c2ccccc2C)cc1C#N,1,60*,20,5,·
CC(C)(C)c1cc(C(=O)Nc2cccnc2)cc(C(=O)Nc2cccnc2)c1,·,·,·,1,·
O=C1NN(c2cccc(Br)c2)C(=O)/C1=C/c1ccc(-c2cc([N+](=O)[O-])ccc2O)o1,98*,-40,-17,-10,+
N#C/C(=C\c1c(N2CCC(C(N)=O)CC2)nc2ccccn2c1=O)C(=O)NCc1ccco1,3,107*,128*,8,·
COc1cc(/C=C(/C#N)c2ccc(F)cc2)ccc1OCc1ccc(C(=O)O)o1,55*,-2,-2,3,+
CCCN(CC(=O)Nc1ccccc1C)C(=O)c1ccc(C2SCCS2)cc1,·,·,·,0,·
SMILES,Hck Nef HTS,Runt-SMMHC FRET,Runt-CBFb FRET,RanGTP-Imp inh,Hck Nef conf
COc1ccc(C2=NN(C(=O)CSc3nc4ncc(Cl)cc4[nH]3)C(c3ccco3)C2)cc1 (stereo unspecified),22,19,17,-4,·
Cc1cccc(NS(=O)(=O)c2cccc(C(=O)NCCCN3CCOCC3)c2)c1,·,·,·,-3,·
COc1ccc(C(=O)Nc2cccc(-c3cc4ccccc4oc3=O)c2)cc1[N+](=O)[O-],96*,-6,-5,·,+
O=C1/C(=C/C=C/c2ccco2)SC(=S)N1c1ccc(O)cc1,98*,4,29,-3,+
O=C(c1ccc(F)cc1)N1CCN=C1c1ccccc1,4,-1,-3,0,·
Cc1cccc(-c2cc3nc(C)cc(NCCCN(C)C)n3n2)c1,1,4,1,2,·
COc1cccc(-n2c(C)c3c(OC)cccc(=O)c3c2C)c1,51*,-9,4,0,i
Cc1ccc(-n2c(O)c(C=Nc3ccccc3-c3n[nH]c(=S)[nH]c3=O)c3ccccc3c2=O)c(C)c1,73*,3,2,4,+
Oc1cc2c(cc1C(c1ccc(Br)cc1)N1CCCC1)OCO2 (stereo unspecified),73*,10,4,·,i
Cc1c(C)c2ccc(OCC(=O)Nc3ccc(S(N)(=O)=O)cc3)c(C)c2oc1=O,·,·,·,0,·
COCCNC(=O)c1cc2c(=O)n3cccc(C)c3nc2n1C,·,11,2,-3,·
COc1cc(Cl)ccc1OCc1cc(C(=O)N(C)Cc2cccc3cnccc23)no1,·,·,·,-1,·
Cc1cccc(/C=C2\Sc3ccc(C(=O)N4CCC(C)CC4)cc3N(C)C2=O)c1,·,·,·,-2,·
CCOC(=O)c1cc(CC)sc1NC(=O)COc1ccc2c(C)cc(=O)oc2c1,55*,1,-3,6,i
Cc1ccc(S(=O)(=O)n2nc(OC(=O)c3ccccc3C)cc2N)cc1,·,·,·,-3,·
COC1C=CC(CNC(=O)c2cc3c(=O)n4cccc(C)c4nc3n2C)(OC)O1 (stereo unspecified),74*,11,-1,-2,i
Cc1ccc(Nc2cc(C)nc3c(C)cccc23)cc1,·,·,·,1,·
CN(C(=O)CSc1nncn1C)C1CCCN(Cc2ccccc2F)C1 (stereo unspecified),·,·,·,-4,·
CCC1CN(C(=O)Nc2ccc(C)cc2)c2cc(C)ccc2O1 (stereo unspecified),11,1,0,2,·
CCOC(=O)c1c(/N=C/N(C)C)sc(C=O)c1-c1ccccc1,98*,134*,103*,6,i
CCCc1nc(SCC(=O)NNC(=O)C2CCCCC2)c2ccccc2n1,75*,-1,5,-4,i
COCCCNc1nc2nonc2nc1N1CCN(C2CCCC2)CC1,13,-1,-2,0,·
CCN1CCN(Cc2ccc(NC(=O)c3ccc(C)c(NC(=O)c4nccnc4N)c3)cc2C(F)(F)F)CC1,56*,-3,3,-2,i
Cc1cc(CN2CCC(N3CCC(C(=O)NC4CC4)CC3)CC2)cc(C)c1O,·,·,·,0,·
Cc1ccc(NC(=O)CSc2nc3ccccc3c3nc(CCn4cncc4C)nn23)c(C)c1,72*,-3,-2,?,i
